Two compounds from ChEMBL document CHEMBL4414558, “Dehydroabietylamine Ureas and Thioureas as Tyrosyl-DNA Phosphodiesterase 1 Inhibitors That Enhance the Antitumor Effect of Temozolomide on Glioblastoma Cells” (J Nat Prod, 2019) can be followed below.

One may read the IC50 as the point on the concentration scale where inhibition reaches its midpoint.

Assay [1] deals with U-87 MG. Nature of the assay: Potentiation of TMZ-induced cytotoxicity against human U87MG cells assessed as reduction in cell viability at 100 uM incubated for 72 hrs in presence of 2000 uM TMZ by MTT assay relative to TMZ alone. The assay is classed as functional, U-87MG ATCC. A general note: Tetrazolium assays rely on reduction of a dye to a coloured formazan, in cell work by metabolically active cells.

In assay [2] the test system is U-87 MG. Nature of the assay: Potentiation of TMZ-induced cytotoxicity against human U87MG cells assessed as cell viability at 100 uM incubated for 72 hrs in presence of 2000 uM TMZ by MTT assay (reference value: 100%). The assay is classed as functional, U-87MG ATCC.
For assay [3], the system named is U-87 MG. As to the kind of experiment: Cytotoxicity activity against human U87MG cells assessed as reduction in cell viability incubated for 72 hrs by MTT assay. The assay is classed as cell-based, U-87MG ATCC.
In assay [4] the target is Tyrosyl-DNA phosphodiesterase 1 (Homo sapiens, UniProt Q9NUW8). As to the kind of experiment: Inhibition of recombinant TDP1 (unknown origin) using 5'-(5,6 FAM-aac gtc agg gtc ttc c-BHQ1)-3' as substrate measured every 55 secs for 8 mins by fluorescence based assay. Summed up: (§1)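 Purified TDP1, either wild-type or the H493R mutant, tested against the fluorogenic substrate. The IC50 is the compound concentration that cuts enzyme activity by 50%.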

For another assay, the system named is A549. Nature of the assay: Cytotoxicity activity against human A549 cells assessed as reduction in cell viability incubated for 72 hrs by MTT assay. The assay is classed as cell-based. Conditions: A549, 72 h.
In assay [5] the target is Poly [ADP-ribose] polymerase 2 (Homo sapiens) (UniProt Q9UGN5). Nature of the assay: Inhibition of PARP2 (unknown origin) assessed as residual activity at 100 uM relative to control.
Assay [6] is described as follows: Cytotoxicity activity against human SK-MEL-8 cells assessed as reduction in cell viability incubated for 72 hrs by MTT assay. The assay is classed as cell-based.
Assay [7] concerns SNB-19. Nature of the assay: Potentiation of TMZ-induced cytotoxicity against human SNB19 cells assessed as reduction in cell viability at 100 uM incubated for 72 hrs in presence of 1250 uM TMZ by MTT assay relative to TMZ alone. It counts as functional.
Assay [8] concerns SNB-19. As to the kind of experiment: Potentiation of TMZ-induced cytotoxicity against human SNB19 cells assessed as combination index at 100 uM incubated for 72 hrs in presence of 1250 uM TMZ by MTT assay. It counts as functional.
The subject of assay [9] is U-87 MG. As to the kind of experiment: Potentiation of TMZ-induced cytotoxicity against human U87MG cells assessed as cell viability at 100 uM incubated for 72 hrs in presence of 2500 uM TMZ by MTT assay (reference value: 100%). It counts as functional, U-87MG ATCC.
The test system of assay [10] is U-87 MG. Nature of the assay: Potentiation of TMZ-induced cytotoxicity against human U87MG cells assessed as combination index at 100 uM incubated for 72 hrs in presence of 2500 uM TMZ by MTT assay. The assay is classed as functional, U-87MG ATCC.
Assay [11] deals with SNB-19. As to the kind of experiment: Cytotoxicity activity against human SNB19 cells assessed as reduction in cell viability incubated for 72 hrs by MTT assay. It counts as cell-based. Conditions: SNB-19, 72 h.
For assay [12], the target named is Tyrosyl-DNA phosphodiesterase 1 (Homo sapiens, UniProt Q9NUW8, H493R). As to the kind of experiment: Inhibition of recombinant TDP1 H493R mutant (unknown origin) using 5'-(5,6 FAM-aac gtc agg gtc ttc c-BHQ1)-3' as substrate measured every 55 secs for 8 mins by fluorescence based assay. Summed up:
as §1

The subject of assay [13] is U-87 MG. As to the kind of experiment: Potentiation of TMZ-induced cytotoxicity against human U87MG cells assessed as combination index at 100 uM incubated for 72 hrs in presence of 2000 uM TMZ by MTT assay. The assay is classed as functional, U-87MG ATCC.
Assay [14] is described as follows: Cytotoxicity activity against human MDA-MB cells assessed as reduction in cell viability incubated for 72 hrs by MTT assay. The assay is classed as cell-based.
The target of assay [15] is Poly [ADP-ribose] polymerase 1 (Homo sapiens) (UniProt P09874). As to the kind of experiment: Inhibition of PARP1 (unknown origin) assessed as residual activity at 100 uM relative to control.
In assay [16] the test system is SNB-19. Nature of the assay: Potentiation of TMZ-induced cytotoxicity against human SNB19 cells assessed as reduction in cell viability at 75 uM incubated for 72 hrs in presence of 2000 uM TMZ by MTT assay relative to TMZ alone. The assay is classed as functional.
Assay [17] deals with SNB-19. Nature of the assay: Potentiation of TMZ-induced cytotoxicity against human SNB19 cells assessed as cell viability at 75 uM incubated for 72 hrs in presence of 2000 uM TMZ by MTT assay (Rvb =100%). The assay is classed as functional.
In assay [18] the test system is SNB-19. As to the kind of experiment: Potentiation of TMZ-induced cytotoxicity against human SNB19 cells assessed as cell viability at 100 uM incubated for 72 hrs in presence of 1250 uM TMZ by MTT assay (Rvb =100%). The assay is classed as functional.
In assay [19] the test system is U-87 MG. Nature of the assay: Potentiation of TMZ-induced cytotoxicity against human U87MG cells assessed as reduction in cell viability at 100 uM incubated for 72 hrs in presence of 2500 uM TMZ by MTT assay relative to TMZ alone. It counts as functional, U-87MG ATCC.
The next assay relates to T98G. Nature of the assay: Cytotoxicity activity against human T98G cells assessed as reduction in cell viability incubated for 72 hrs by MTT assay. It counts as cell-based.
In assay [20] the test system is SNB-19. Nature of the assay: Potentiation of TMZ-induced cytotoxicity against human SNB19 cells assessed as combination index at 75 uM incubated for 72 hrs in presence of 2000 uM TMZ by MTT assay. It counts as functional.
For the next assay, the system named is MCF7. Nature of the assay: Cytotoxicity activity against human MCF7 cells assessed as reduction in cell viability incubated for 72 hrs by MTT assay. Conditions: MCF7, 72 h. The assay is classed as cell-based.
A further assay deals with U-937. Nature of the assay: Cytotoxicity activity against human U937 cells assessed as reduction in cell viability incubated for 72 hrs by MTT assay. It counts as cell-based. The conditions noted are these: U-937, 72 h.
Another assay relates to WI-38. As to the kind of experiment: Cytotoxicity activity against human WI38 cells assessed as reduction in cell viability incubated for 72 hrs by MTT assay. It counts as cell-based. Conditions: WI-38, 72 h.

Tyrosyl-DNA phosphodiesterase 1 (Homo sapiens, UniProt Q9NUW8), sequence (Q9NUW8 whole entry): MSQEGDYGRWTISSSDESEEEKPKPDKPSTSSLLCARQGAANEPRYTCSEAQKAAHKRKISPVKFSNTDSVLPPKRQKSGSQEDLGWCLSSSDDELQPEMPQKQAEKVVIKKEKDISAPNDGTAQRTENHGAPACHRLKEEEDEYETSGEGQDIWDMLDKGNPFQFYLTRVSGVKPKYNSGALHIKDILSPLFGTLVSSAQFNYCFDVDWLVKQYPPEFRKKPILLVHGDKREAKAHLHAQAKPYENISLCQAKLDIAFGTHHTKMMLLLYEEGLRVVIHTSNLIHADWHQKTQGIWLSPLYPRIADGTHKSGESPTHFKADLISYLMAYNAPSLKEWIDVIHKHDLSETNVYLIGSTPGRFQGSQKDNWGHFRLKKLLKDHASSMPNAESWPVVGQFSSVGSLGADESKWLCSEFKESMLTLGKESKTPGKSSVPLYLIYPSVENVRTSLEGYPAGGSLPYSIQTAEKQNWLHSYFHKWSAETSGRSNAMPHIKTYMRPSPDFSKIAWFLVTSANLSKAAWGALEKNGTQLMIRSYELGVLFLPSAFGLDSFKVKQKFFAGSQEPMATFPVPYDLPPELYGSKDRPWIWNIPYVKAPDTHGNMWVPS
Tyrosyl-DNA phosphodiesterase 1 (Homo sapiens, UniProt Q9NUW8, H493R), sequence (Q9NUW8 whole entry H493R): as the sequence (Q9NUW8 whole entry) above, with H493R counted along it
Poly [ADP-ribose] polymerase 2 (Homo sapiens), sequence (Q9UGN5 whole entry): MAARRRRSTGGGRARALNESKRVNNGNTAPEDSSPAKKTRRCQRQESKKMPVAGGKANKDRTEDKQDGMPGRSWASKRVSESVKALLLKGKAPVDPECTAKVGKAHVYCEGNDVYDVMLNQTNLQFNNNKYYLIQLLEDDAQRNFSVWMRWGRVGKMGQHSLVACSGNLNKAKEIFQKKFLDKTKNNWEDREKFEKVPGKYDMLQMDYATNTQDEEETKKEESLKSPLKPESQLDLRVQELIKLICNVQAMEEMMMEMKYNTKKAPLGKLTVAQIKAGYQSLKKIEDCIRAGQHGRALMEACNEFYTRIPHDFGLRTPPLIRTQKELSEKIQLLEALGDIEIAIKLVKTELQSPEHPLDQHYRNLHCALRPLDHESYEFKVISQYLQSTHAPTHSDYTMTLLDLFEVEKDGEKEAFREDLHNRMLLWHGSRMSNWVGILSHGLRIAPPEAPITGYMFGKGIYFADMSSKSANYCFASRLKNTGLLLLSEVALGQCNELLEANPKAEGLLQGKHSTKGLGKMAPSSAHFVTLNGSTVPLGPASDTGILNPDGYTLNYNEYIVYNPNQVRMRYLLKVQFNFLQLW
Poly [ADP-ribose] polymerase 1 (Homo sapiens), sequence (P09874 whole entry): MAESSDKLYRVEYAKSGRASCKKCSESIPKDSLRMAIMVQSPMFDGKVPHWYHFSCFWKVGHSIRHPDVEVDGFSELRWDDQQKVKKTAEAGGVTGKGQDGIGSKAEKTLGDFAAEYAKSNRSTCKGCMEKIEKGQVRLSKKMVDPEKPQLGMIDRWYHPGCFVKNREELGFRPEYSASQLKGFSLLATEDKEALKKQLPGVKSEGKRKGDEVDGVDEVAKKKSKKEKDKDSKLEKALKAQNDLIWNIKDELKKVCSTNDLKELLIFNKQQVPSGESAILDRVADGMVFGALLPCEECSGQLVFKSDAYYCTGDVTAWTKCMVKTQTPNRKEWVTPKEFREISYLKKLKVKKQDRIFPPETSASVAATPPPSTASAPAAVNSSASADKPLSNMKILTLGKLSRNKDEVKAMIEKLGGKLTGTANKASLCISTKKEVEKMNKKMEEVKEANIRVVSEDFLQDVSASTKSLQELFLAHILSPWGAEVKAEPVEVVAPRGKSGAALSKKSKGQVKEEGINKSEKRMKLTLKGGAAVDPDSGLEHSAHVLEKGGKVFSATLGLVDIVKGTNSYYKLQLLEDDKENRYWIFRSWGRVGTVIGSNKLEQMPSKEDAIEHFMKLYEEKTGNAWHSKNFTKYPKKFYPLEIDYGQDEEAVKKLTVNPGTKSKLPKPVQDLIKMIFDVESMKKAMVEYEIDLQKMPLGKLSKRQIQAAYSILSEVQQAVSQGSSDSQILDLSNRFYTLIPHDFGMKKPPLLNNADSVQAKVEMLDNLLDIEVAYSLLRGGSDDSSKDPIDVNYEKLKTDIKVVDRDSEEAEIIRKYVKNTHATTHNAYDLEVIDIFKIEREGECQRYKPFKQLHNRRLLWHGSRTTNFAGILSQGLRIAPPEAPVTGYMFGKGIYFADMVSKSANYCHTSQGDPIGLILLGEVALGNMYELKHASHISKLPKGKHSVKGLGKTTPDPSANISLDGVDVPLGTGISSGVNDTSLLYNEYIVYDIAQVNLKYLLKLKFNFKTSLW

Turning to `CC(C)c1ccc2c(c1)CC[C@H]1[C@](C)(CNC(=O)NC34CC5CC(CC(C5)C3)C4)CCC[C@]21C`, the “fold change (FC)” value is listed as 1.4 in the assay with U-87 MG [1], 1.6 with SNB-19 [7], 1.6 in the assay with SNB-19 [16] and 1.7 with U-87 MG [19]. For the same compound, the Activity in the assay on U-87 MG [2] was 72%; in assay [5], 107%; in the assay with U-87 MG [9] it was 58.2%; in [15], 79%; in the assay with SNB-19 [17], 63.7%; in the assay on SNB-19 [18] it was 61.3%. Also, the IC50 with U-87 MG [3] was more than 100 µM; in assay [4] it was 0.1 µM; in the assay on A549 it was more than 100 µM; in assay [6], more than 100 µM; in the assay with SNB-19 [11] it was more than 100 µM; in assay [12], 19.3 µM. Besides, the concentration for half-maximal inhibition (IC50) (in assay [14]; in the assay with T98G) was more than 100 µM throughout. Moreover, the CI with SNB-19 [8] turned out to be 0.25; in the assay with U-87 MG [10], 0.43; in the assay on U-87 MG [13] it was 0.44; in the assay on SNB-19 [20] it was 0.13.

As for `CC(C)c1ccc2c(c1)CC[C@H]1[C@](C)(CNC(=O)NCCCCCCNC(=O)NC[C@]3(C)CCC[C@]4(C)c5ccc(C(C)C)cc5CC[C@@H]34)CCC[C@]21C`, the Activity with U-87 MG [2] amounted to 109.8%; in assay [5], 142%; with U-87 MG [9], 59.3%; in assay [15] it was 99%; in the assay on SNB-19 [17], 70.3%; in the assay with SNB-19 [18], 88.9%. Also, the 50% inhibitory concentration (IC50) in the assay on U-87 MG [3] was more than 100 µM; in [4] it was 0.19 µM; with A549, more than 100 µM; in [6] it was more than 100 µM; with MCF7, more than 100 µM; in the assay with SNB-19 [11] it was more than 100 µM. The half-maximal inhibitory concentration (IC50) in assay [12] is 9.3 µM; in assay [14] it was more than 100 µM; in the assay with U-937, more than 100 µM; with T98G, more than 100 µM; in the assay on WI-38, more than 100 µM. In addition, the CI was found to be 0.92 with SNB-19 [8], 0.43 in the assay on U-87 MG [10], 1.79 in the assay on U-87 MG [13] and 0.15 in the assay with SNB-19 [20]. Also, the “fold change (FC)” value is on record as 1.4 with SNB-19 [16] and 1.7 in the assay on U-87 MG [19].
